According to ChEMBL document CHEMBL5108036, “A concise SAR-analysis of antimicrobial cationic amphipathic barbiturates for an improved activity-toxicity profile” (Eur J Med Chem, 2022):
Converted amounts (≈) assume the structure as drawn. The source made the active and inactive calls. The rule behind the calls is not given here.

What was measured:
Staphylococcus aureus = test: Antibacterial activity against Staphylococcus aureus ATCC 9144 incubated for 48 hrs and measured by broth microdilution assay; type: functional
Procedure, shortened: (§1)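 MICs in µg/mL were measured against the reference strains S. aureus ATCC 9144, B. subtilis 168, E. coli ATCC 25922 and P. aeruginosa ATCC 27853. Compounds were tested as di-TFA salts.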

Escherichia coli [1] = test: Antibacterial activity against Escherichia coli ATCC 25922 incubated for 48 hrs and measured by broth microdilution assay; type: functional; procedure, shortened: as §1
Erythrocyte = test: (§2) Hemolytic activity in human RBC measured after 1 hr by microplate reader method; type: toxicity, cell-based; conditions: erythrocyte
Procedure, shortened: (§3)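 Human red blood cell lysis was used as the cytotoxicity read-out, expressed as EC50 in µg/mL. The highest concentration tested was 500 µM. Compounds were tested as di-TFA salts.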

[2] = Solubility in pure water; type: physicochemical
Bacillus subtilis [3] = test: Antibacterial activity against Bacillus subtilis 168 incubated for 48 hrs and measured by broth microdilution assay; type: functional; procedure, shortened: as §1
Pseudomonas aeruginosa = test: Antibacterial activity against Pseudomonas aeruginosa ATCC 27853 incubated for 48 hrs and measured by broth microdilution assay; type: functional; procedure, shortened: as §1
[4] = as §2; type: toxicity, cell-based, Erythrocyte; conditions: human, human red blood cells (erythrocytes); procedure, shortened: as §3
Bacillus subtilis [5] = test: Disruption of inner membrane integrity in Bacillus subtilis 168 ATCC 23857 measured by luciferase based bioluminescence assay; type: functional
Procedure, shortened: (§4)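 Biosensor strains express click-beetle luciferase (lucGR), whose light output needs externally added D-luciferin; light rises when a damaged membrane lets substrate in. Cell suspension with 1 mM D-luciferin is added to the analytes, and luminescence is read every second for 180 s. Signal is normalized to an untreated water control. Cell density is about 100-fold that of the MIC assay, with at least three independent experiments.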

Escherichia coli [6] = test: Disruption of inner membrane integrity in Escherichia coli K12 (ATCC MC1061) transfected with pCGLS-1 measured by luciferase based bioluminescence assay; type: functional; procedure, shortened: as §4
[7] = Selectivity index, ratio HC50 for hemolytic activity in human RBC to MIC for antibacterial activity against Staphylococcus aureus ATCC 9144; type: toxicity; conditions: human red blood cells (erythrocytes)
Procedure, shortened: (§5)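 SI is the ratio of RBC lysis EC50 to MIC for each reference strain.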

[8] = Selectivity index, ratio HC50 for hemolytic activity in human RBC to MIC for antibacterial activity against Bacillus subtilis 168; type: toxicity; conditions: human red blood cells (erythrocytes); procedure, shortened: as §5
[9] = Selectivity index, ratio HC50 for hemolytic activity in human RBC to MIC for antibacterial activity against Escherichia coli ATCC 25922; type: toxicity; conditions: human red blood cells (erythrocytes); procedure, shortened: as §5
[10] = Selectivity index, ratio HC50 for hemolytic activity in human RBC to MIC for antibacterial activity against Pseudomonas aeruginosa ATCC 27853; type: toxicity; conditions: human red blood cells (erythrocytes); procedure, shortened: as §5
Bacillus subtilis [11] = test: Antibacterial activity against Bacillus subtilis 168 (ATCC 23857) expressing lux operon in sacA locus (PliaG) assessed as decrease in bacterial viability at 3.2 to 51.2 ug/ml; type: functional, organism-based; conditions: dose 3.2-51.2 µg/ml
Procedure, shortened: (§6)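 Biosensor strains (B. subtilis 168; E. coli K12) carry the Photorhabdus luminescens lux operon, so no substrate is added. Cell suspension, about 100-fold denser than in the MIC assay, was added to the analytes. Light was read every second for 180 s, normalized to an untreated water control and reported as RLU. At least three independent experiments were run.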

Bacillus subtilis [12] = test: Disruption of inner membrane integrity in Bacillus subtilis 168 (ATCC 23857) at 1.56 to 50 ug/ml measured by luciferase based bioluminescence assay; type: functional, organism-based; conditions: dose 1.56-50 µg/ml
Procedure, shortened: (§7)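 Membrane integrity was read with click beetle lucGR luciferase biosensor strains. Cell suspension containing 1 mM D-luciferin was added to the analytes. Luminescence was read every second for 180 s, normalized to an untreated water control and reported as RLU. At least three independent experiments were run.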

Escherichia coli [13] = test: Antibacterial activity against Escherichia coli K12 (ATCC MC1061) transfected with pCGLS-1 assessed as decrease in bacterial viability at 3.2 to 51.2 ug/ml; type: functional, organism-based; conditions: dose 3.2-51.2 µg/ml; procedure, shortened: as §6
Escherichia coli [14] = test: Disruption of inner membrane integrity in Escherichia coli K12 (ATCC MC1061) transfected with pCGLS-1 at 6.4 to 12.8 times MIC measured by luciferase based bioluminescence assay; type: functional, organism-based; conditions: DDE = dose-dependent effect; procedure, shortened: as §7
Escherichia coli [15] = test: Disruption of outer membrane integrity in Escherichia coli K12 (ATCC MC1061) transfected with pCGLS-1 at 3.2 ug/ml measured by NPN based fluorescence assay; type: functional, organism-based; conditions: dose 3.2 µg/ml, DDE = dose-dependent effect
Procedure, shortened: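 E. coli K12 outer membrane permeability was measured by 1-N-phenylnaphthylamine uptake. Cell suspension with 20 µM NPN was added to the analytes. Fluorescence was read every second for 180 s, normalized to an untreated water control and reported as RFU. At least three independent experiments were run.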

Escherichia coli [16] = test: Antibacterial activity against in Escherichia coli K12 (ATCC MC1061) transfected with pCGLS-1 assessed as decrease in cell viability at 25.6 to 51.2 ug/ml measured by NPN based fluorescence assay; type: functional, organism-based; conditions: dose 25.6-51.2 µg/ml
Procedure, shortened: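 At the end of the NPN outer membrane assay in E. coli K12, a 10 µL sample was spotted on an agar plate to assess bacterial viability.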

SMILES | MIC (Staphylococcus aureus) [µg/mL] | MIC (Escherichia coli [1]) [µg/mL] | EC50 (Erythrocyte) [µg/mL] | solubility [2] [µg/mL] | MIC (Bacillus subtilis [3]) [µg/mL] | MIC (Pseudomonas aeruginosa) [µg/mL] | EC50 at 1 h [4] [µg/mL] | MIC (Bacillus subtilis [5]) [µg/mL] | MIC (Escherichia coli [6]) [µg/mL] | selectivity ratio [7] | selectivity ratio [8] | selectivity ratio [9] | selectivity ratio [10] | Activity (Bacillus subtilis [11]) | Activity (Bacillus subtilis [12]) | Activity (Escherichia coli [13]) | Activity (Escherichia coli [14]) | Activity (Escherichia coli [15]) | Activity (Escherichia coli [16])
Cl.Cl.N=C(N)NCCCN1C(=O)N(CCCNC(=N)N)C(=O)C(Cc2ccc(Br)c(Cl)c2)(Cc2ccc(Br)c(Cl)c2)C1=O | 0.5 | 8 | 291 | < 1000 |  |  |  |  |  |  |  |  |  |  |  |  |  |  | 
N=C(N)NCCCN1C(=O)N(CCCNC(=N)N)C(=O)C(Cc2ccc(Br)c(Cl)c2)(Cc2ccc(Br)c(Cl)c2)C1=O.O=C(O)C(F)(F)F.O=C(O)C(F)(F)F | 2 | 8 |  | < 1000 | 2 | 32 | 348 |  |  |  |  |  |  |  |  |  |  |  | 
N=C(NCCCCCCNC(=N)NC(=N)Nc1ccc(Cl)cc1)NC(=N)Nc1ccc(Cl)cc1 [CHLORHEXIDINE] |  |  |  |  |  |  |  | 1.5 (≈ 2.97 µM) | 1.5 (≈ 2.97 µM) |  |  |  |  |  |  |  |  |  | 
N=C(N)NCCCCN1C(=O)N(CCCCNC(=N)N)C(=O)C(Cc2ccc(C(F)(F)F)cc2)(Cc2cc(Br)cc(Br)c2)C1=O.O=C(O)C(F)(F)F.O=C(O)C(F)(F)F (stereo not drawn) | 2 | 2 |  |  | 4 | 16 | 161 |  |  | 81 | 40 | 81 | 10 | Active | Active | Active | Dde | Dde | Active
Cl.Cl.NCCCN1C(=O)N(CCCN)C(=O)C(Cc2cc(C(F)(F)F)cc(C(F)(F)F)c2)(Cc2cc(C(F)(F)F)cc(C(F)(F)F)c2)C1=O | 8 | 8 | 224 | ≤ 1000 |  |  |  |  |  |  |  |  |  |  |  |  |  |  | 
Cl.Cl.N=C(N)NCCCN1C(=O)N(CCCNC(=N)N)C(=O)C(Cc2cc(C(F)(F)F)cc(C(F)(F)F)c2)(Cc2cc(C(F)(F)F)cc(C(F)(F)F)c2)C1=O | 2 | 8 | 118 | ≤ 1000 |  |  |  |  |  |  |  |  |  |  |  |  |  |  | 
NCCCN1C(=O)N(CCCN)C(=O)C(Cc2ccc(Br)c(Cl)c2)(Cc2ccc(Br)c(Cl)c2)C1=O.O=C(O)C(F)(F)F.O=C(O)C(F)(F)F | 8 | 8 |  | < 1000 | 4 | 16 | 323 |  |  | 40 | 81 | 40 | 20 |  |  |  |  |  | 
Cl.Cl.NCCCN1C(=O)N(CCCN)C(=O)C(Cc2ccc(Br)c(Cl)c2)(Cc2ccc(Br)c(Cl)c2)C1=O | 8 | 8 | 271 | ≤ 1000 |  |  |  |  |  |  |  |  |  |  |  |  |  |  | 
N=C(N)NCCCN1C(=O)N(CCCNC(=N)N)C(=O)C(Cc2cc(C(F)(F)F)cc(C(F)(F)F)c2)(Cc2cc(C(F)(F)F)cc(C(F)(F)F)c2)C1=O.O=C(O)C(F)(F)F.O=C(O)C(F)(F)F | 4 | 8 | 445 | < 1000 | 2 | 16 |  |  |  | 111 | 222 | 56 | 28 |  |  |  |  |  | 
N=C(N)NCCCN1C(=O)N(CCCNC(=N)N)C(=O)C(Cc2cc(Br)cc(Br)c2)(Cc2cc(Br)cc(Br)c2)C1=O.O=C(O)C(F)(F)F.O=C(O)C(F)(F)F | 2 | 4 |  |  | 2 | 8 | 187 |  |  | 93 | 93 | 47 | 23 |  |  |  |  |  | 
NCCCN1C(=O)N(CCCN)C(=O)C(Cc2cc(C(F)(F)F)cc(C(F)(F)F)c2)(Cc2cc(C(F)(F)F)cc(C(F)(F)F)c2)C1=O.O=C(O)C(F)(F)F.O=C(O)C(F)(F)F | 8 | 8 |  | < 1000 | 4 | 8 | 176 |  |  | 23 | 46 | 23 | 23 |  |  |  |  |  | 
